Source: PubChem (several laboratories)
This is a sample that favours compounds with a hit; in the whole collection about 4.1% have one here.
FLuc inh counter: counter-screen for luciferase assay inhibitors: firefly luciferase inhibition; ATPLite firefly luciferase biochemical luminescence, 10 min; inhibition, % at 10 µM; actives 1.5% (n = 200,000); AID 1006;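 active means inhibition above about 50% when tested at 10 µM, limit read from the data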
Target sequence (P08659 whole entry, looked up): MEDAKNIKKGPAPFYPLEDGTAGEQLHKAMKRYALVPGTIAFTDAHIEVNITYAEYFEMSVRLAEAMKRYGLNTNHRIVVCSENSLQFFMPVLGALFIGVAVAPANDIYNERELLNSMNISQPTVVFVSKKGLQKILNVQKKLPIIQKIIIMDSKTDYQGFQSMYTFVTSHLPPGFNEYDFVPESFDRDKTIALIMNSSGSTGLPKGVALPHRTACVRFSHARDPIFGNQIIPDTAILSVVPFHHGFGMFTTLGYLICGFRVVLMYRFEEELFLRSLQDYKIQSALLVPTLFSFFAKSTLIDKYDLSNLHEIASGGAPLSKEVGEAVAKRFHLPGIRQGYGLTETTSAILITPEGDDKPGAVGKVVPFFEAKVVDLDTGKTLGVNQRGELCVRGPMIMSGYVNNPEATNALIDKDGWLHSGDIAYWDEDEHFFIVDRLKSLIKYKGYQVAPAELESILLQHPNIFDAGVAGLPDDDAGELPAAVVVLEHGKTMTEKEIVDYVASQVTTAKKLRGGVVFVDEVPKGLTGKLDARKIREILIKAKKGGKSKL
STAT1 activator: increases IFN-gamma driven STAT1 reporter signal; NIH 3T3 STAT1-luciferase reporter, luminescence; 100% = IFN-gamma alone, no compound; AID 932; activation (% of control), % at 5.5 µM; actives 2.6% (n = 200,000);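 active means activation above the screen-wide mean activation plus 3 SD, cut at about 130% in these data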;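 further: raw ratio to IFN-gamma control signal so 100% means no change and 0% no light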
APP 5'UTR act: activates APP 5'UTR luciferase reporter. SH-SY5Y APP 5'UTR luciferase reporter, luminescence; zero percent = DMSO vehicle wells. activation, % at 2 µM. actives 1% (n = 190,000). AID 1276;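 active means activation above a set limit, based on mean plus 3 SD of controls, cut at about 140% in these data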
FLuc stim CS: firefly luciferase counter-screen for stimulation assays; ATPlite luciferase biochemical, luminescence, 10 min; 0 = ATP-free wells, 1 = DMSO control; activation factor at 10 µM; 200,000 tested, under 10 active; AID 1027;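 active means luciferase activation factor, scaled between plate controls, of at least 2 with compound at 10 µM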
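Assay system: Luciferase/luciferin reagent mix; Medium: PBS as buffer for the ATP substrate; Dosing: test compounds dosed from 2 mM stocks in 100% DMSO; Times: 10 min, room temperature; Signal: luminescence from luciferase reaction; Read-out: luciferase activation; Controls: No-ATP low control, compound-free enzyme-plus-ATP high control.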
NF-kB neuron act: compounds increasing NF-kB expression in human neuronal cells. fold change at 12.5 µM. actives 1.6% (n = 190,000). AID 1239. NF-kB reporter expression; hits give high values; in the data active means fold change above about 3.3
STAT1 activ conf: confirmation of STAT1 signaling activators | activation (% of control), % at 5.7 µM | NIH 3T3 STAT1-luciferase reporter, IFN-gamma potentiation, luminescence; 100% = IFN-gamma EC80 alone, no compound | shares compounds with STAT1 activator | AID 1262 | actives 97% (n = 1,200);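 active means activation above a set limit carried over from the earlier primary STAT1 screen, cut at about 140% in these data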;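 further: simple ratio to median IFN-gamma plus DMSO wells so 0% means no light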
NFkB act: counter-screen for STAT1 activators: NF-kappaB activation; shares compounds with STAT1 activator; HEK293T NF-kB luciferase reporter, TNF-alpha stimulated, luminescence; 100% = TNF-alpha with vehicle only; activation (% of control), % at 5.7 µM; actives 43% (n = 1,200);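 active means activation above the mean of solvent-only control wells plus 3 SD, set per campaign, cut at about 130% in these data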;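 further: TNF-alpha given at a submaximal dose yielding about 80% of full reporter signal; values are well signal over median control so 100% means no change and 0% no light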
STAT3 act 2: counter-screen for STAT1 activators: human STAT3 activation | shares compounds with STAT1 activator | U3A cells STAT3-luciferase reporter, IL-6, luminescence; cells lack STAT1; 100 = IL-6 alone, no compound effect | activation (% of control), % at 5.7 µM | actives 46% (n = 1,200) | AID 1316;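 active means activation above the solvent-only control well mean plus 3 SD, set per plate batch, cut at about 110% in these data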;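 further: 0% = no luminescence and 100% = median IL-6 plus DMSO wells; higher means more STAT3 reporter activation so hits are non-selective activators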
The depositor's hits bear a star; / = not tested or not shown.

SMILES	FLuc inh counter	STAT1 activator	APP 5'UTR act	FLuc stim CS	NF-kB neuron act	STAT1 activ conf	NFkB act	STAT3 act 2
COc1ccc(Cn2c(C3CC3)nc3ccc(NC(=O)c4ccco4)cc3c2=O)cc1	-6.7	151.5*	102.1	1.1	1.34	183.0*	133.1	140.1*
COc1cccc(NC(=O)CSc2ncnc3c2oc2ccccc23)c1	-0.7	94.6	-1.5	1	1.02	/	/	/
N#Cc1cccc(NCC(=O)Nc2ccc3c(c2)OCCO3)c1	65.2*	167.3*	190.2*	0.3	6.85*	180.3*	124.9	115.1*
CCC(=O)N1CCN(c2ccc(NC(=O)c3ccc4c(c3)OCCO4)cc2)CC1	1.1	121.9	25.1	1	/	/	/	/
O=C(OCc1csc(-c2ccccc2)n1)c1cccs1	44.3	152.4*	16.9	0.6	3.02	181.0*	119.8	108.3
c1ccc(-n2nnc(-c3cccnc3)n2)cc1	24.8	151.6*	17.8	0.8	2.38	164.6*	125.8	102.7
Cc1ccc2nc(SCC(=O)N3CCN(C(=O)c4ccco4)CC3)[nH]c2c1	2.0	120.4	-7.0	1	1.05	/	/	/
CCCn1nnc2ccccc2c1=O	-0.9	101.8	1.0	1	1.2	/	/	/
C=CS(=O)(=O)c1ccc(Oc2ccc(S(=O)(=O)C=C)cc2)cc1	-1.6	323.2*	-90.5	1	0.99	188.9*	79.2	113.7*
Cc1cc(C)cc(NC(=O)c2ccc([N+](=O)[O-])o2)c1	-5.6	161.9*	-70.7	1.1	6.07*	114.5	115.5	108.5
Cc1nc2ccc(NC(=O)c3ccco3)cc2s1	28.8	125.7	68.8	0.7	1.11	/	/	/
Cc1oc(-c2ccc(-c3ccccc3)cc2)nc1CN(C)C1CCOC1 (stereo unspecified)	25.5	165.3*	79.2	0.7	2.34	191.6*	144.0*	116.7*
Clc1ccccc1OCc1nc(-c2ccncc2)no1	6.6	161.9*	193.9*	0.9	4.09*	184.2*	130.8	116.5*
CC(C)N1CCC(N2CCN(Cc3ccc(-c4ccccc4Cl)o3)CC2CCO)CC1 (stereo unspecified)	-2.0	98.2	-11.0	1	0.74	/	/	/
CC1CCN(C(=O)CNC(=O)Cn2ccc3ccccc3c2=O)CC1	-5.4	95.9	5.5	1.1	1	/	/	/
Clc1cccc(-c2cc3nc4c(c(NCc5ccco5)n3n2)CCCC4)c1	6.2	153.6*	130.9	0.9	1.96	241.9*	144.5*	112.8*
Cc1ccc2nc(-c3ccc(NC(=O)CN4C(=O)c5ccccc5C4=O)cc3)sc2c1	37.5	162.1*	113.5	0.6	1.66	180.3*	129.9	117.9*
Cc1ccc(C)c(SCC(=O)OC/C(O)=C(\C#N)c2nc3ccccc3[nH]2)c1	-4.8	90.8	4.0	1	2.23	/	/	/
O=C(Nc1ccc2c(c1)CCC2)Nc1ccc2c(c1)OCO2	13.8	159.7*	81.5	0.9	2.17	167.4*	121.1	110.9*
O=C(Nc1cccc(Cl)c1)c1ccc2c(=O)n3c(nc2c1)CCCCC3	27.5	162.1*	202.3*	0.7	2.7	180.5*	124.4	96.3
COc1ccc(-c2nc3ccccc3s2)cc1NC(C)=O	19.3	173.0*	153.7*	0.8	2.37	194.6*	130.2	119.0*
O=C1c2ccccc2NC(c2cnc3ccccc3n2)N1O (stereo unspecified)	34.1	158.9*	74.1	0.7	6.92*	209.0*	113.9	90.1
C=CCNC(=O)C1CCN(C(=O)c2ccc(-c3ccccc3)cc2)CC1	-4.1	104.4	-0.9	1	1.12	/	/	/
COc1ccc(C2CC(c3ccc4ccccc4c3)=NN2C(=O)COC(=O)C2CCC(=O)N2)cc1 (stereo unspecified)	-2.5	183.3*	257.6*	1	1.63	246.9*	148.4*	129.2*
Cc1cc(C(=O)CSc2ncccn2)c(C)n1-c1cccc(F)c1	53.8*	172.4*	162.2*	0.5	3.28	191.3*	126.4	111.5*
